This is one part of a sample in which hits are shown more often than they occur.
XiGFP reactiv – activators of inactive X chromosome reactivation, primary screen, imaging, XiGFP fibroblasts, GFP high-content imaging, set 2; XiGFP mouse fibroblasts, % GFP-positive cells imaging, 3 d; cells co-treated with 5-aza-dC sensitizer; scaled so ellipticine positive control = 100%; activation, % at 7.58 µM; 360,000 tested, 0.055% active;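 active = mean normalized replicate activation at least 10% and every replicate at or above 10%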;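 also: 0% = median of on-plate neutral control wells and 100% = ellipticine 6 µM median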
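assay system = SV40-immortalized XiGFP fibroblast cells, line 68-5-11 | buffer or medium = DMEM plus 5-aza-dC sensitizer | doses = single-point pinned compound dosing | times = 3-day compound exposure, then 15 min fixation at room temperature | benchmarks = positive control ellipticine, 6 µM final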
ABCB6 inh MLPCN – ABCB6 transporter inhibitors, primary screen, K562-ABCB6 cells, flow cytometry, MLPCN library. ATP-binding cassette sub-family B member 6 (Homo sapiens), Q9NP58. K562-ABCB6 porphyrin accumulation, 1 h; active compounds read low. fluorescence ratio to DMSO, % at 10 µM. 360,000 tested, 0.19% active. AID 602162, 2011;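 active = fluorescence ratio to DMSO below 75%, the collection mean minus 3 SD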;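 also: signal is porphyrin accumulated inside mitochondria; 100% equals median channel fluorescence of DMSO control wells; lower ratio means ABCB6 inhibition with less porphyrin fluorescence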
Target sequence (Q9NP58 whole entry, looked up): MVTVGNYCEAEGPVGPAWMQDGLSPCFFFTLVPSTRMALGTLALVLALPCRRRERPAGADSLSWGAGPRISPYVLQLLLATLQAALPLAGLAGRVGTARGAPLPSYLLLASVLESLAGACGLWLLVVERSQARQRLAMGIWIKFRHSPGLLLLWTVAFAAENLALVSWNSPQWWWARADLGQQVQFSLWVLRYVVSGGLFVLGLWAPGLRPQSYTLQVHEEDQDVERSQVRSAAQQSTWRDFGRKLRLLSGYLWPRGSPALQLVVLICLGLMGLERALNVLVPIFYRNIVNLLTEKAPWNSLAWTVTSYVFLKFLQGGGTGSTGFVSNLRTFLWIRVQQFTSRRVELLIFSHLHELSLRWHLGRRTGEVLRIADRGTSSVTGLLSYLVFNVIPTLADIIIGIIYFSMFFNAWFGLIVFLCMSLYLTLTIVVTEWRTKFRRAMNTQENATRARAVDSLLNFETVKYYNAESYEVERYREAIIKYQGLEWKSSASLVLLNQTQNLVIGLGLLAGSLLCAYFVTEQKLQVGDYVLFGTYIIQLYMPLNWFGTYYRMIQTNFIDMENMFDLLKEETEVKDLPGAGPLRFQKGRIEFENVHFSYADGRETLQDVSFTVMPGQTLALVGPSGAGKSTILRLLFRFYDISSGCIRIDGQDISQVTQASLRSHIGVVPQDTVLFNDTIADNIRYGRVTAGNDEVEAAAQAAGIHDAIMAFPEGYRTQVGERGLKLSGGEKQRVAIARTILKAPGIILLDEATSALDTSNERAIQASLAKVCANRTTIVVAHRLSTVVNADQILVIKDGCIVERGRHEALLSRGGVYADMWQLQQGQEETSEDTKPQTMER
Myeloid diff MLP – induction of myeloid progenitor differentiation, primary screen, cell-based, flow cytometry, MLPCN library | calls only at 10 µM | ER-HoxA9 myeloid progenitors, lysozyme-GFP differentiation | AID 624256, 2012 | 360,000 tested, 1% active;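 active = normalized GFP-positive differentiation at or above the plate's own cutoff, the solvent-only control mean plus 3 SD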;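 also: cells exposed to compound for four days before flow analysis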
Myeloid diff CP1 – inducers of myeloid progenitor differentiation, confirmation, cell-based, GFP/Mac1 flow cytometry, cherry pick 01; 2,300 tested, 2% active; AID 651706, 2012; calls only; shares compounds with Myeloid diff MLP; ER-HoxA9 myeloid progenitors, GFP/Mac1 double-positive flow;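 active = share of green or green-and-red cells above 9 and 9% in run 1 or 4 and 3% in run 2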
GFP autofluor – counter-screen for myeloid differentiation promoters: compound fluorescence; shares compounds with Myeloid diff MLP; ER-HoxA9 myeloid progenitors, no estrogen, GFP autofluorescence flow cytometry; vehicle wells 0%, positive control 100%; fluorescence response, % (test concentration not listed); 2,300 tested, 7.4% active;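 active = over 5% cells positive for green fluorescent reporter, or over 2% positive for both it and APC stain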;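 also: range taken on the double positive population between DMSO and positive control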
* marks the source's active call; other numbers are inactive results; i = inactive; · = not tested or not shown; + = active, no number.

SMILES	XiGFP reactiv	ABCB6 inh MLPCN	Myeloid diff MLP	Myeloid diff CP1	GFP autofluor
CCN1/C(=C/C=C/C=C/C=C/c2sc3ccccc3[n+]2CC)Sc2ccccc21	0.2	421.0	i	i	42.9*
CO[C@@H]1CN(C)C(=O)c2ccc(NC(=O)C3CC3)cc2OC[C@H](C)N(Cc2ccc(F)cc2)C[C@H]1C	-0.2	·	·	·	·
Cc1c(C(=O)N2CCC(C)CC2)oc2ccc3c(c12)C(O)CC1(CCCCC1)O3 (stereo not given)	0.3	98.0	+	i	0.9
COc1ccc(S(=O)(=O)NCC2CCCO2)cc1Cl (stereo not given)	0.0	100.0	i	·	·
CN(CC(=O)Nc1ccccc1Cl)C(=O)CSc1nc2ccccc2s1	0.3	101.0	i	·	·
O=C1C=C(Nc2ccccc2O)c2ccccc2C1=O	·	166.0	i	·	·
CCCOc1ccc(/C=c2\sc3nc(-c4ccco4)nn3c2=O)cc1OCC	·	91.0	i	·	·
Cc1ccc2nc(SCC(=O)Nc3cccc(S(=O)(=O)NC4=NCCCCC4)c3)[nH]c2c1	-0.2	100.0	i	i	96.1*
CCN(CC)C(=O)CSc1nc(-c2cccs2)cc(-c2cccs2)c1C#N	·	93.0	i	·	·
C[C@@H](NC(=O)C[C@@H]1CC[C@@H]2[C@H](COC[C@H](O)CN2C(=O)Nc2cccc(Cl)c2)O1)c1ccccc1	0.2	·	·	·	·
CC1CCCCN1S(=O)(=O)c1ccc(N(C(=O)c2cnccn2)C(C(=O)NC2CCCCC2)c2cccs2)cc1 (stereo not given)	0.0	94.0	i	·	·
O=c1c2ccccc2n(Cc2ccc(Cl)cc2)c(=O)n1Cc1ccco1	·	90.0	i	·	·
COCC(=O)Nc1ccc2c(c1)OC[C@@H](C)N(CC1CC1)C[C@H](C)[C@H](OC)CN(C)C2=O	0.4	·	·	·	·
Cn1cc(Br)cc2nc(C(F)(F)F)nc1-2	·	100.0	+	i	0.4
O=C(CN1C(=O)c2ccccc2S1(=O)=O)Nc1ccccc1	·	99.0	i	·	·
Cc1noc(C)c1S(=O)(=O)Nc1ccc2c(c1)C(=O)N([C@@H](C)CO)C[C@H](C)[C@H](CN(C)Cc1ccncc1)OCCCC[C@@H](C)O2	-0.1	·	·	·	·
CCCSc1cc(NCCOC(=O)CCC)c([N+](=O)[O-])c2nonc12	2.3	94.0	i	·	·
COc1ccccc1-c1nn(-c2ccccc2)cc1C(=O)N1CCN(C(=O)c2ccco2)CC1	0.0	101.0	i	i	0.4
COc1cccc(S(=O)(=O)N2CCCCN3[C@H](CO)[C@@H](c4ccc(C#CC5CC5)cc4)[C@@H]3C2)c1	0.1	·	·	·	·
CCOc1ccc(N(CC(=O)Nc2cc(Cl)ccc2C)S(C)(=O)=O)cc1	0.0	97.0	+	i	0.0
C[C@@H]1CN([C@@H](C)CO)S(=O)(=O)c2ccc(C3=CCCC3)cc2O[C@@H]1CN(C)Cc1ccccc1F	-0.1	·	·	·	·
C[C@H]1CN([C@@H](C)CO)S(=O)(=O)c2ccc(C#CCN(C)C)cc2O[C@H]1CN(C)C(=O)CC1CC1	-0.3	·	·	·	·
CNC(=O)c1c(NC(=O)c2ccc(S(=O)(=O)N3CCCc4ccccc43)cc2)sc2c1CCN(C)C2	4.4	137.0	+	+	0.0
O=C(Oc1ccc(Cl)c(Cl)c1)C1=CC=CN2CCS(=O)(=O)N=C12	0.2	99.0	i	·	·
COCC(=O)Nc1ccc2c(c1)C(=O)N(C)C[C@H](OC)[C@@H](C)CN(C(=O)c1ccccc1F)[C@H](C)CO2	0.0	·	·	·	·
SMILES	XiGFP reactiv	ABCB6 inh MLPCN	Myeloid diff MLP	Myeloid diff CP1	GFP autofluor
O=C1NC2(CCCCC2)C(=O)N1/N=C/c1ccc(O)cc1O	·	95.0	+	i	0.2
Cc1ccc2c(c1)-c1c(cnn1CC(=O)Nc1ccccc1N1CCN(C)CC1)CO2	-0.4	98.0	i	i	0.0
C[C@H](CO)N1C[C@H](C)[C@H](CN(C)C(=O)c2ccccn2)Oc2ncc(C3=CCCC3)cc2C1=O	-0.7	·	·	·	·
COc1ccccc1S(=O)(=O)N[C@@H]1CC[C@@H](CCNC(=O)C2CCCCC2)O[C@H]1CO	-0.2	·	·	·	·
CCCN1CCc2c(sc(NC(=O)c3ccc(S(=O)(=O)N(C)c4ccccc4)cc3)c2C(=O)NC)C1	6.6	111.0	+	i	1.0
Cc1ccc2nsnc2c1NC(=O)c1ccc([N+](=O)[O-])o1	·	101.0	+	i	0.0
COCCNC(=O)C[C@@H]1C[C@H]2c3cc(NC(=O)Nc4ccc(C(F)(F)F)cc4)ccc3O[C@H]2[C@H](CO)O1	0.0	·	·	·	·
COc1ccc(CNC2C[C@H]3CCCC(=O)N4CC[C@@H](C2)[C@@H]34)cc1 (stereo not given in full)	0.0	98.0	i	·	·
Cn1nnnc1Sc1ncnc2scc(-c3ccc(Cl)cc3)c12	0.0	104.0	i	·	·
